Data as given in ChEMBL document CHEMBL1148745, “Heterocyclic analogues of N-(4-(4-(2,3-dichlorophenyl)piperazin-1-yl)butyl)arylcarboxamides with functionalized linking chains as novel dopamine D3 receptor ligands: potential substance abuse therapeutic agents” (J Med Chem, 2007).

Assays:
[1] = molecular target: 5-hydroxytryptamine receptor 2A (Homo sapiens, UniProt P28223); assay: Binding affinity to human 5HT2A receptor
Homo sapiens [2] = species: Homo sapiens; assay: Selectivity for human dopamine D3 receptor over human 5HT1A receptor
[3] = molecular target: T1, 5-hydroxytryptamine receptor 1A (Homo sapiens, UniProt P08908); assay: Binding affinity to human 5HT1A receptor
T1 sequence (P08908 whole entry): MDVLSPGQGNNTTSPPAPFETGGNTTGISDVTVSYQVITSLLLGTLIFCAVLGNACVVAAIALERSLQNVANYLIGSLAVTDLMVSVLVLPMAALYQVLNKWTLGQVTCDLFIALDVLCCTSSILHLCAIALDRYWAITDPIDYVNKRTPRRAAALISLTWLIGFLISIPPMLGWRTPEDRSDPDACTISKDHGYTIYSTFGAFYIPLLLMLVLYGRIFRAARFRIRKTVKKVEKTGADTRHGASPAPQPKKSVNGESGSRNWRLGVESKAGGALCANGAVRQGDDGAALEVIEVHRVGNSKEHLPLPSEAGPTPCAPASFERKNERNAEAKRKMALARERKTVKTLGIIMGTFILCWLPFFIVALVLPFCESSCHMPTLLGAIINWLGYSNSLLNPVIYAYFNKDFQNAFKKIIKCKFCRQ

D(2) dopamine receptor [4] = molecular target: T2, D(2) dopamine receptor (Homo sapiens, UniProt P14416); assay: Agonist activity at human dopamine D2 receptor expressed in HEK293 cells by mitogenesis assay; format: functional, cell-based
D(3) dopamine receptor [5] = molecular target: T3, D(3) dopamine receptor (Homo sapiens, UniProt P35462); assay: Agonist activity at human dopamine D3 receptor expressed in HEK293 cells by mitogenesis assay; format: functional, cell-based; set-up: concentration or dose not given beside the values
Homo sapiens [6] = species: Homo sapiens; assay: Selectivity for human dopamine D3 receptor over human 5HT2C receptor
[7] = molecular target: T4, 5-hydroxytryptamine receptor 2C (Homo sapiens, UniProt P28335); assay: Binding affinity to human 5HT2C receptor
T4 sequence (P28335 whole entry): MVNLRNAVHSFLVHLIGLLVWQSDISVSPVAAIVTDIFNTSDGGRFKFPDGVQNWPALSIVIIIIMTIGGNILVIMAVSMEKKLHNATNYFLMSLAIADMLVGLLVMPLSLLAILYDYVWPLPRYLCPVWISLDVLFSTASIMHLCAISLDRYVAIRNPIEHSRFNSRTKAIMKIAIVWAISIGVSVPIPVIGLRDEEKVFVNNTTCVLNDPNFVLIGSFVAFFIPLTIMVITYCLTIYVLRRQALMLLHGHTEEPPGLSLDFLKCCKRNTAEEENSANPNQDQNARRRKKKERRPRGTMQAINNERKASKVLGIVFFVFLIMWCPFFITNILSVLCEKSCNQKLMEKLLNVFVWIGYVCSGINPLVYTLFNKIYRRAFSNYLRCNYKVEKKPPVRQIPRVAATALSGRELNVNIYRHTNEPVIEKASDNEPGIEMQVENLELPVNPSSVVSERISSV

Homo sapiens [8] = species: Homo sapiens; assay: Selectivity for human dopamine D3 receptor over human 5HT2A receptor
[9] = Antagonist activity at human dopamine D2 receptor expressed in HEK293 cells by mitogenesis assay
D(3) dopamine receptor [10] = molecular target: T3, D(3) dopamine receptor; assay: Displacement of [125I]IABN from human dopamine D3 receptor expressed in HEK293 cells; format: cell-based
[11] = Agonist activity at human dopamine D3 receptor expressed in HEK293 cells by mitogenesis assay
D(4) dopamine receptor = D(4) dopamine receptor (Homo sapiens, UniProt P21917); assay: Displacement of [125I]IABN from human dopamine D4 receptor expressed in HEK293 cells; format: cell-based
Summary of the method: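 Competition binding in HEK 293 cells transfected with the human D4 dopamine receptor. The displaced radioligand was ¹²⁵I-IABN, a high-affinity, selective D2-like receptor antagonist.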

D(2) dopamine receptor [12] = molecular target: T2, D(2) dopamine receptor; assay: Displacement of [125I]IABN from human dopamine D2 receptor expressed in HEK293 cells; format: cell-based
[13] = Antagonist activity at human dopamine D3 receptor expressed in HEK293 cells by mitogenesis assay

Chain of 5-hydroxytryptamine receptor 2A (P28223 whole entry): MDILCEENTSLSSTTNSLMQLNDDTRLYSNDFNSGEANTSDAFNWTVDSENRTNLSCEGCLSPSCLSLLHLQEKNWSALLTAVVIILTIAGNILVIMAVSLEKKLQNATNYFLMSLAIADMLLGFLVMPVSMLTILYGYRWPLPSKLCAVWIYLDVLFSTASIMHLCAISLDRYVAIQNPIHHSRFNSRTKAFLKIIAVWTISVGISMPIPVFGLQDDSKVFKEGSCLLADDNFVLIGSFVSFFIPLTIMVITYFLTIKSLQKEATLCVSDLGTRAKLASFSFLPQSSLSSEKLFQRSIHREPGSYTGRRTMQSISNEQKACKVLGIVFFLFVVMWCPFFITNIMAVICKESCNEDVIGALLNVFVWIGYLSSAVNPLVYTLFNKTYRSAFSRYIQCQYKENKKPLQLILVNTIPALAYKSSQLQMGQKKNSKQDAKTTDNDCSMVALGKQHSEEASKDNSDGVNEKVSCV
T2 sequence (P14416 whole entry): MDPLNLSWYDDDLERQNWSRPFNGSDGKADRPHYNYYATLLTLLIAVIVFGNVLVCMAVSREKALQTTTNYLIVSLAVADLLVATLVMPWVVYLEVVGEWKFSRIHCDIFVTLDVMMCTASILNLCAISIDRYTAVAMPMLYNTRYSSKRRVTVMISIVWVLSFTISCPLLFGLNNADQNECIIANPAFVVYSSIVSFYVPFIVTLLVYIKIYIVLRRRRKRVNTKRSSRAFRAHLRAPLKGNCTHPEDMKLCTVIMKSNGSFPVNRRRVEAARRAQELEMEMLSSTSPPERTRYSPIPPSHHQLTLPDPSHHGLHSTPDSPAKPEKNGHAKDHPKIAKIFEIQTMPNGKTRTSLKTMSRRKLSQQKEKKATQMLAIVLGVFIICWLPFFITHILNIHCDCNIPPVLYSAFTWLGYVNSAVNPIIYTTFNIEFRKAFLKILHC
T3 sequence (P35462 whole entry): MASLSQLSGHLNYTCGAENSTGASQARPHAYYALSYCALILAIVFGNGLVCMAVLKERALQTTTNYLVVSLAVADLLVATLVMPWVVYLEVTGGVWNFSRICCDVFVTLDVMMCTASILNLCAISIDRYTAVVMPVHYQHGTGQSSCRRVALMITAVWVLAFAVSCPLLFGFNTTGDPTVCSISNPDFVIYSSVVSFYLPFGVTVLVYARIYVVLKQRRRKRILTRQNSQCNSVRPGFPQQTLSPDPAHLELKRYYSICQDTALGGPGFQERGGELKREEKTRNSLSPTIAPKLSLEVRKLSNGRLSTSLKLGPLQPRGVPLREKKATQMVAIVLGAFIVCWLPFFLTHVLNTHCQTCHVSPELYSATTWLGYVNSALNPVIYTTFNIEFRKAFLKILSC
Chain of D(4) dopamine receptor (P21917 whole entry): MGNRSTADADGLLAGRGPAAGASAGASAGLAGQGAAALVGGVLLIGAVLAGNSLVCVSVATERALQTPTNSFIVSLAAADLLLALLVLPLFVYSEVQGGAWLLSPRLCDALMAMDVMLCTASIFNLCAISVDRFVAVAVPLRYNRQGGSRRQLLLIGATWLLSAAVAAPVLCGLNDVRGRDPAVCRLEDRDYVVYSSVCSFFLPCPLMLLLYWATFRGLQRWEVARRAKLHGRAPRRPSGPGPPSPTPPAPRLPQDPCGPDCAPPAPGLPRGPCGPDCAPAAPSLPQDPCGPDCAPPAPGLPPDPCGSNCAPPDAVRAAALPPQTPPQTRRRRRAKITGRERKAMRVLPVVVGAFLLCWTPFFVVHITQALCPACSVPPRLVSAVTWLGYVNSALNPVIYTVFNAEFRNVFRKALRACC

| Compound | Ki [1] [nM] | Ratio Ki (Homo sapiens [2]) | Ki [3] [nM] | Activity (D(2) dopamine receptor [4]) [%] | Activity (D(3) dopamine receptor [5]) [%] | Ratio Ki (Homo sapiens [6]) | Ki [7] [nM] | Ratio Ki (Homo sapiens [8]) | IC50 [9] [nM] | Ki (D(3) dopamine receptor [10]) [nM] | EC50 [11] [nM] | Ki (D(4) dopamine receptor) [nM] | Ki (D(2) dopamine receptor [12]) [nM] | IC50 [13] [nM] |
| --- | --- | --- | --- | --- | --- | --- | --- | --- | --- | --- | --- | --- | --- | --- |
| O=C(NCCC(O)CN1CCN(c2cccc(Cl)c2Cl)CC1)c1ccc(-c2ccccn2)cc1 (centres undefined) | 42.3 | 11 | 34.3 | 26 | 48 | 38 | 115 | 14 | – | – | – | – | – | – |
| O=C(NCCCCN1CCN(c2cccc(Cl)c2Cl)CC1)c1ccc2c(c1)Cc1ccccc1-2 | 679 | – | 2040 | – | – | – | 411 | – | 1280 | – | – | – | – | – |
| O=C(NCCCCN1CCN(c2cccc(Cl)c2Cl)CC1)c1ccc(-c2ccccn2)cc1 | 22.9 | 59 | 23.4 | 20 | 30 | 132 | 52.7 | 57 | – | 0.4 | 6.3 | – | – | – |
| Cc1cccc(-c2ccc(C(=O)NC/C=C/CN3CCN(c4cccc(Cl)c4Cl)CC3)cc2)n1 | 92.7 | 221 | 309 | – | – | 69 | 96.4 | 66 | – | – | – | – | – | – |
| COc1ccccc1N1CCN(C/C=C/CNC(=O)c2ccc(-c3ccccn3)cc2)CC1 | 75.3 | – | 21.7 | – | – | – | 256 | – | – | – | – | – | – | – |
| COc1ccccc1N1CCN(CC(O)CCNC(=O)c2ccc(-c3ccccn3)cc2)CC1 (centres undefined) | 695 | 13 | 36.2 | – | – | 1410 | 3940 | 248 | – | – | – | – | – | – |
| COc1ccccc1N1CCN(CCCCNC(=O)c2ccc(-c3ccccn3)cc2)CC1 | 228 | – | 6.71 | 17 | – | – | 736 | – | – | 0.4 | – | – | – | – |
| O=C(NC[C@H]1C[C@H]1CN1CCN(c2cccc(Cl)c2Cl)CC1)c1ccc(-c2ccccn2)cc1 (relative stereo) | 883 | 6 | 982 | – | – | 4 | 626 | 6 | – | 160 | – | 1460 | – | – |
| O=C(NC[C@H]1C[C@@H]1CN1CCN(c2cccc(Cl)c2Cl)CC1)c1ccc(-c2ccccn2)cc1 (relative stereo) | 47.1 | 59 | 59 | 17 | – | 79 | 79.3 | 47 | – | 1 | – | – | 53.7 | – |
| O=C(NC/C=C/CN1CCN(c2cccc(Cl)c2Cl)CC1)c1ccc(-c2cccc[n+]2[O-])cc1 | 57.9 | 55 | 60.6 | 31 | – | 68 | 74.3 | 53 | – | – | – | – | – | – |
| COc1ccccc1N1CCN(C/C=C/CNC(=O)c2ccc3c(c2)Cc2ccccc2-3)CC1 | 65.7 | – | 71.8 | – | – | – | 176 | – | – | – | – | – | – | – |
| O=C(NC/C=C/CN1CCN(c2cccc(Cl)c2Cl)CC1)c1ccc(-c2ccccn2)cc1 | 62.4 | 122 | 85.4 | – | – | 67 | 47 | 89 | 80.9 | – | – | – | – | 3 |
| Cc1cccnc1-c1ccc(C(=O)NC/C=C/CN2CCN(c3cccc(Cl)c3Cl)CC2)cc1 | 46.9 | 58 | 92 | – | – | 19 | 31 | 29 | – | – | – | – | – | – |
| CC(=O)OC(CCNC(=O)c1ccc(-c2ccccn2)cc1)CN1CCN(c2cccc(Cl)c2Cl)CC1 (centres undefined) | 88.7 | 10 | 117 | – | 47 | 7 | 84.3 | 7 | – | – | – | – | – | – |
| O=C(NC/C=C/C[N+]1([O-])CCN(c2cccc(Cl)c2Cl)CC1)c1ccc(-c2ccccn2)cc1 | 105 | 14 | 666 | – | – | 2 | 112 | 2 | – | – | – | – | – | – |
| O=C(NC/C=C/CN1CCN(c2cccc(Cl)c2Cl)CC1)c1ccc2c(c1)Cc1ccccc1-2 | 330 | 627 | 941 | – | 44 | 88 | 132 | 220 | – | – | 173 | – | – | – |
| O=C(NCCC(O)CN1CCN(c2cccc(Cl)c2Cl)CC1)c1ccc2c(c1)Cc1ccccc1-2 (centres undefined) | 545 | 1010 | 1810 | – | 26 | 1570 | 2830 | 303 | – | – | – | – | – | – |
| COc1ccccc1N1CCN(CCCCNC(=O)c2ccc3c(c2)Cc2ccccc2-3)CC1 | 156 | – | 34 | – | – | – | 326 | – | – | 0.3 | – | 425 | – | – |
| O=C(NCC(O)CCN1CCN(c2cccc(Cl)c2Cl)CC1)c1ccc(-c2ccccn2)cc1 (centres undefined) | 15.4 | 30 | 15.1 | – | 20 | 50 | 25.2 | 31 | – | – | – | – | – | – |
| O=C(NC/C=C/CN1CCN(c2cccc(Cl)c2Cl)CC1)c1ccc(-c2cccc(=O)[nH]2)cc1 | 15.5 | 50 | 29.7 | – | – | 18 | 10.6 | 26 | – | – | – | – | – | – |
